Results: ChEMBL document CHEMBL2203206, “Hesperetin: an inhibitor of the transforming growth factor-β (TGF-β) signaling pathway” (Eur J Med Chem, 2012)
Active and inactive are the calls of the source. The calls are words filed in the database; no cut-off is given here.

Columns and labels:
[1] = molecular target: TGF-beta receptor type-2 (Homo sapiens) (UniProt P37173); assay: Displacement of biotinylated TGF-beta1 from human TGF-beta type 2 receptor at 100 uM after 1 hr by avidin-FITC-based flow cytometry
TGF-beta receptor type-2 (Homo sapiens), sequence (P37173 whole entry): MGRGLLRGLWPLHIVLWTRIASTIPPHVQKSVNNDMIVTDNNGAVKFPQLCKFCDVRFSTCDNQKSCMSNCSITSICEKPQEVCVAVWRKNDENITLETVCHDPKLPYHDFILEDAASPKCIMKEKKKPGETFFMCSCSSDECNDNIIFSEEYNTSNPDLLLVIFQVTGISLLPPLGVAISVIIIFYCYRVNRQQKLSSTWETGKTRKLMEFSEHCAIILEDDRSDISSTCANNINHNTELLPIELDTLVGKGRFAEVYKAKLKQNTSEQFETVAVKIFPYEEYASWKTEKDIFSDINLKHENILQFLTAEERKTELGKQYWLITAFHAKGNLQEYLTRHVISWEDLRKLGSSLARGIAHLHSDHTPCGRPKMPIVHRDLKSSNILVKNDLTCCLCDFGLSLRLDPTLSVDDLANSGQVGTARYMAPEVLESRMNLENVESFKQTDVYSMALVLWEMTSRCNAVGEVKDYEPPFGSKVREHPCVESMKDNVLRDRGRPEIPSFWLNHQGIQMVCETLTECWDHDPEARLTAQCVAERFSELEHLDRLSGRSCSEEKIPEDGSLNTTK
Summary of the method: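 HeLa cells were incubated 1 h with 0.1% DMSO or 100 μM compound in the presence of biotinylated TGF-β1. Bound ligand was detected with avidin-FITC and fluorescence intensity read by flow cytometry.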

HeLa [2] = assay: Antagonist activity at human TGF-beta receptor in HeLa cells assessed as reduction in TGF-beta1-induced Smad3 phosphorylation at 100 uM after 1 hr by Western blot analysis; format: functional, cell-based
Summary of the method: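 Starved HeLa cells given 0.1% DMSO vehicle or 100 μM compound for 1 h, with or without TGF-β1. Lysates in Laemmli buffer were denatured 10 min at 95°C and run on 7.5% SDS gels, then transferred to PVDF. Blots were probed with p-Smad3 and Smad3 antibodies (1:1000) and detected by ECL.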

HeLa [3] = assay: Cytotoxicity against human HeLa cells at 1 to 200 uM after 24 hrs by MTS proliferation assay; format: cell-based
Summary of the method: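 HeLa cells were seeded at 1 × 10^4 per well in complete medium for 24 h. They were then exposed to vehicle (0.1% DMSO) or 0–200 μM compound for 24 h. Proliferation was read with a CellTiter 96 Aqueous non-radioactive (MTS-type) assay.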

HeLa [4] = assay: Antimigratory activity against human HeLa cells assessed as inhibition of TGF-beta1-induced cell migration at 100 uM after 24 hrs by scratch motility assay; format: functional, cell-based
Summary of the method: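 Confluent HeLa monolayers (1 × 10^6 cells/well), starved 24 h, were scratched with a pipette tip and washed. They then received 0.1% DMSO or 100 μM compound ± TGF-β1 for 24 h. Cells in five random fields of the scratch were counted and averaged per field.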

[5] = molecular target: TGF-beta receptor type-2 (Homo sapiens) (UniProt P37173); assay: Inhibition of TGF-beta1 induced TGF-beta type 2 receptor dimerization in human HeLa cells assessed as receptor dimers by bleaching-step counting assay (reference value: 39.9 +/- 2.5%); format: cell-based; set-up: scale not given: the % may be the effect or the level left
HeLa [6] = assay: Antimigratory activity against human HeLa cells assessed as inhibition of TGF-beta1-induced cell invasion across collagen matrix at 100 uM after 24 hr by collagen-based cell Invasion assay
HeLa [7] = assay: Antagonist activity at human TGF-beta receptor in HeLa cells assessed as suppression of nuclear translocation of Smad3 at 100 uM after 1 hr by immunofluorescence imaging; format: functional, cell-based
Summary of the method: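 HeLa cells were grown 24 h, then serum-starved 24 h and treated 1 h with 0.1% DMSO or 100 μM compound, ± TGF-β1. Cells were fixed in 4% paraformaldehyde, permeabilized with 0.1% Triton X-100 and blocked with 1% BSA/PBST. Staining used anti-Smad3 (1:200, overnight) and Alexa 488 secondary (1:500), imaged by confocal microscopy.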

[8] = molecular target: TGF-beta receptor type-2 (Homo sapiens) (UniProt P37173); assay: Inhibition of TGF-beta1 induced TGF-beta type 2 receptor dimerization in human HeLa cells at 100 uM after 1 hr by single-molecule fluorescence microscopy; format: cell-based
Summary of the method: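 HeLa cells were transfected for 4 h with TβRII-GFP plasmid (0.2 μg/mL) to give low expression. They were given 0.1% DMSO or 100 μM compound for 1 h, then 15 min with 10 ng/mL TGF-β1 where stimulated. Live-cell TIRF imaging used 488-nm excitation at 10 Hz for 200 frames. Spot intensities were fitted with Gaussians to give monomer/dimer fractions; purified GFP served as monomer reference.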

HeLa [9] = assay: Antagonist activity at human TGF-beta receptor in HeLa cells assessed as reduction in TGF-beta1-induced p21 expression at 100 uM after 24 hrs by Western blot analysis; format: functional, cell-based
Summary of the method: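 Starved HeLa cells exposed to vehicle (0.1% DMSO) or 100 μM compound for 24 h, with or without TGF-β1. Lysates were denatured at 95°C and separated on 7.5% SDS gels. PVDF blots were probed with anti-p21 (1:1000) and read by enhanced chemiluminescence.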

Activity [1]: Active
Activity [5]: 19.5%
inhibition [8]: 19.9%
Compound: COc1ccc([C@@H]2CC(=O)c3c(O)cc(O)cc3O2)cc1O [HESPERETIN]
inhibition (HeLa [2]): Active
Activity (HeLa [3]): Non-toxic
inhibition (HeLa [4]): Active
inhibition (HeLa [6]): Active
inhibition (HeLa [7]): Active
inhibition (HeLa [9]): Active
